Measurements from ChEMBL document CHEMBL4842366, “Design, synthesis and structure-activity relationship studies of 4-indole-2-arylaminopyrimidine derivatives as anti-inflammatory agents for acute lung injury” (Eur J Med Chem, 2021).
The source made the active and inactive calls. No cut-off for these calls is given here.

Key:
HBE [1] = experiment: Antiinflammatory activity in human HBE cells assessed as inhibition of LPS-induced IL-6 production at 5 uM pretreated with compound for 30 mins followed by LPS stimulation and measured after 24 hrs by ELISA; format: functional, cell-based; conditions: time 1470.0 min
Summary of the method: (§1)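 HBE cells were grown in RPMI-1640 with 10% FBS at 37 °C and 5% CO2. Cells were pretreated for 30 min with compound or indomethacin at 5 μM, then stimulated with LPS (100 μg/mL) for 24 h. IL-6 or IL-8 in the medium was measured by ELISA and normalized to total cell protein determined by BCA assay.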

HBE [2] = experiment: Antiinflammatory activity in human HBE cells assessed as inhibition of LPS-induced IL-8 production at 5 uM pretreated with compound for 30 mins followed by LPS stimulation and measured after 24 hrs by ELISA; format: functional, cell-based; conditions: time 1470.0 min; summary of the method: as §1
[3] = Cytotoxicity against human HBE cells assessed as reduction in cell survival at 10 uM by MTT assay; format: cell-based
Summary of the method: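 HBE cells were seeded at 1 × 10^4 per well in RPMI-1640 with 10% FBS and exposed to compound at 10 μM. Viability was then read by MTT: MTT solution (5 mg/mL) for 4 h at 37 °C in the dark, formazan dissolved in DMSO, and absorbance read at 490 nm.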

[4] = target: T1, Epidermal growth factor receptor (Homo sapiens, UniProt P00533); experiment: Inhibition of EGFR phosphorylation in human HBE cells incubated for 24 hrs by western blot analysis; format: cell-based
Summary of the method: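 HBE cells were treated with drug for 24 h, washed with cold PBS and lysed on ice for 30 min in buffer with protease and phosphatase inhibitors, then centrifuged at 12000 r/min, 4 °C, for 30 min. Protein was quantified by BCA and separated by SDS-PAGE. Blots were probed overnight at 4 °C with p-EGFR/EGFR antibodies, then secondary antibody (1:2000, 2 h), and detected by chemiluminescence.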

[5] = Antiinflammatory activity in human HBE cells assessed as inhibition of LPS-induced IL-8 production at 5 uM pretreated with compound for 30 mins followed by LPS stimulation and measured after 24 hrs by ELISA relative to control; format: functional; conditions: 24.5 h, time 1470 min; summary of the method: as §1
[6] = Antiinflammatory activity in human HBE cells assessed as inhibition of LPS-induced IL-6 production at 5 uM pretreated with compound for 30 mins followed by LPS stimulation and measured after 24 hrs by ELISA relative to control; format: functional; conditions: 24.5 h, time 1470 min; summary of the method: as §1
Mus musculus [7] = experiment: Antiinflammatory activity against LPS-induced acute lung injury C57BL/6 mouse model assessed as reduction in IL-6 mRNA expression in lungs at 20 mg/kg, ip administered for 3 days and on day 4 treated 1 hr before LPS stimulation and measured after 18 hrs by SYBR green dye based RT-qPCR analysis; format: functional, organism-based; conditions: time 4.0 day
Summary of the method: (§2)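 Same LPS lung-injury protocol: n = 6 male C57BL/6 mice per group, 3 days of i.p. saline or compound, then intratracheal LPS (5 mg/kg) 1 h after the day-4 dose, and sacrifice at 18 h. Lung RNA was extracted with TRIZOL for real-time quantitative PCR, with mouse GAPDH primers alongside the target primers. Data are mean ± SEM; Student's t-test.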

Mus musculus [8] = experiment: Antiinflammatory activity against LPS-induced acute lung injury C57BL/6 mouse model assessed as reduction in IL-1beta mRNA expression in lungs at 20 mg/kg, ip administered for 3 days and on day 4 treated 1 hr before LPS stimulation and measured after 18 hrs by SYBR green dye based RT-qPCR analysis; format: functional, organism-based; conditions: time 4.0 day; summary of the method: as §2
Mus musculus [9] = experiment: In vivo inhibition of MAPK phosphorylation in LPS-induced acute lung injury C57BL/6 mouse model assessed as inhibition of p38 phosphorylation in lungs at 20 mg/kg, ip administered for 3 days and on day 4 treated 1 hr before LPS stimulation and measured after 18 hrs by western blot analysis; format: functional, organism-based; conditions: time 4.0 day
Mus musculus [10] = experiment: Antiinflammatory activity against LPS-induced acute lung injury C57BL/6 mouse model assessed as reduction in protein content in BALF at 10 to 20 mg/kg, ip administered for 3 days and on day 4 treated 1 hr before LPS stimulation and measured after 18 hrs by BCA assay; format: functional, organism-based; conditions: dose 10-20 mg/kg, time 4.0 day
Summary of the method: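 In male C57BL/6 mice (n = 6/group; i.p. dosing for 3 days; intratracheal LPS 5 mg/kg 1 h after the day-4 dose; killed at 18 h), lungs were lavaged three times with 1 mL cold PBS. BALF was spun at 800 g, 4 °C, for 10 min, and supernatant protein was measured by BCA assay.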

Mus musculus [11] = experiment: In vivo inhibition of MAPK phosphorylation in LPS-induced acute lung injury C57BL/6 mouse model assessed as inhibition of ERK phosphorylation in lungs at 20 mg/kg, ip administered for 3 days and on day 4 treated 1 hr before LPS stimulation and measured after 18 hrs by western blot analysis; format: functional, organism-based; conditions: time 4.0 day
Mus musculus [12] = experiment: (§3) Antiinflammatory activity against LPS-induced acute lung injury C57BL/6 mouse model assessed as reduction in edema of lung tissue at 20 mg/kg, ip administered for 3 days and on day 4 treated 1 hr before LPS stimulation and measured after 18 hrs by H and E staining based microscopic analysis; format: functional, organism-based; conditions: time 4.0 day
Summary of the method: (§4)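 Male C57BL/6 mice (20–25 g, SPF) in groups of n = 6 were given 0.9% saline or compound i.p. for 3 days. On day 4, LPS (5 mg/kg) was instilled intratracheally 1 h after dosing, and mice were killed 18 h later. Lungs were fixed in 4% paraformaldehyde, paraffin-embedded, cut at 5 μm, H&E-stained and photographed for pathology.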

Mus musculus [13] = experiment: Antiinflammatory activity against LPS-induced acute lung injury C57BL/6 mouse model assessed as reduction in total cell count in BALF at 10 to 20 mg/kg, ip administered for 3 days and on day 4 treated 1 hr before LPS stimulation and measured after 18 hrs; format: functional, organism-based; conditions: dose 10-20 mg/kg, time 4.0 day
Summary of the method: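 BALF was collected 18 h after intratracheal LPS (5 mg/kg) in male C57BL/6 mice (n = 6/group) given i.p. saline or compound for 3 days, with LPS 1 h after the day-4 dose. Lavage was done with 3 × 1 mL cold PBS and centrifuged at 800 g, 4 °C, for 10 min. The pellet was washed and resuspended in 10 mL PBS, and total cells were counted.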

Mus musculus [14] = experiment: Antiinflammatory activity against LPS-induced acute lung injury C57BL/6 mouse model assessed as improved alveolar structure in lungs at 20 mg/kg, ip administered for 3 days and on day 4 treated 1 hr before LPS stimulation and measured after 18 hrs by H and E staining based microscopic analysis; format: functional, organism-based; conditions: time 4.0 day; summary of the method: as §4
Mus musculus [15] = experiment: Antiinflammatory activity against LPS-induced acute lung injury C57BL/6 mouse model assessed as reduction in iNOS mRNA expression in lungs at 10 to 20 mg/kg, ip administered for 3 days and on day 4 treated 1 hr before LPS stimulation and measured after 18 hrs by SYBR green dye based RT-qPCR analysis; format: functional, organism-based; conditions: dose 10-20 mg/kg, time 4.0 day; summary of the method: as §2
Mus musculus [16] = experiment: as §3, with “inflammatory cell infiltration in lungs” for “edema of lung tissue”; format: functional, organism-based; conditions: time 4.0 day; summary of the method: as §4
Mus musculus [17] = experiment: Antiinflammatory activity against LPS-induced acute lung injury C57BL/6 mouse model assessed as reduction in lung edema by measuring reduction in lung wet/dry ratio at 10 to 20 mg/kg, ip administered for 3 days and on day 4 treated 1 hr before LPS stimulation and measured after 18 hrs; format: functional, organism-based; conditions: dose 10-20 mg/kg, time 4.0 day
Summary of the method: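 Mice (male C57BL/6, n = 6/group) received i.p. saline or compound for 3 days, then intratracheal LPS 5 mg/kg 1 h after the day-4 dose, and were killed 18 h later. Lungs were weighed wet, dried at 60 °C for 48 h to constant weight, and the wet/dry ratio was calculated. Data are mean ± SEM; t-test.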

Mus musculus [18] = experiment: Antiinflammatory activity against LPS-induced acute lung injury C57BL/6 mouse model assessed as reduction in TNF-alpha mRNA expression in lungs at 20 mg/kg, ip administered for 3 days and on day 4 treated 1 hr before LPS stimulation and measured after 18 hrs by SYBR green dye based RT-qPCR analysis; format: functional, organism-based; conditions: time 4.0 day; summary of the method: as §2
[19] = Cytotoxicity against human HBE cells assessed as cell survival rate at 10 uM by MTT assay relative to control; format: cell-based; conditions: read-out: Survival
Summary of the method: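 HBE cells in RPMI-1640 with 10% FBS at 37 °C, 5% CO2, seeded at 1 × 10^4 cells per well. Compounds tested at 10 μM. After treatment, MTT (5 mg/mL) for 4 h at 37 °C in the dark, formazan dissolved in DMSO, absorbance read at 490 nm. Data as mean ± SEM.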

Peritoneal macrophage = experiment: Inhibition of LPS-induced NO production in mouse peritoneal macrophages measured after 24 hrs by Griess assay; format: functional, cell-based
[20] = target: T1, Epidermal growth factor receptor; experiment: Inhibition of human EGFR using poly(Glu:Tyr)(4:1) as substrate in presence of [gamma33P]ATP by radiometric HotSpot assay

T1 sequence (P00533 whole entry): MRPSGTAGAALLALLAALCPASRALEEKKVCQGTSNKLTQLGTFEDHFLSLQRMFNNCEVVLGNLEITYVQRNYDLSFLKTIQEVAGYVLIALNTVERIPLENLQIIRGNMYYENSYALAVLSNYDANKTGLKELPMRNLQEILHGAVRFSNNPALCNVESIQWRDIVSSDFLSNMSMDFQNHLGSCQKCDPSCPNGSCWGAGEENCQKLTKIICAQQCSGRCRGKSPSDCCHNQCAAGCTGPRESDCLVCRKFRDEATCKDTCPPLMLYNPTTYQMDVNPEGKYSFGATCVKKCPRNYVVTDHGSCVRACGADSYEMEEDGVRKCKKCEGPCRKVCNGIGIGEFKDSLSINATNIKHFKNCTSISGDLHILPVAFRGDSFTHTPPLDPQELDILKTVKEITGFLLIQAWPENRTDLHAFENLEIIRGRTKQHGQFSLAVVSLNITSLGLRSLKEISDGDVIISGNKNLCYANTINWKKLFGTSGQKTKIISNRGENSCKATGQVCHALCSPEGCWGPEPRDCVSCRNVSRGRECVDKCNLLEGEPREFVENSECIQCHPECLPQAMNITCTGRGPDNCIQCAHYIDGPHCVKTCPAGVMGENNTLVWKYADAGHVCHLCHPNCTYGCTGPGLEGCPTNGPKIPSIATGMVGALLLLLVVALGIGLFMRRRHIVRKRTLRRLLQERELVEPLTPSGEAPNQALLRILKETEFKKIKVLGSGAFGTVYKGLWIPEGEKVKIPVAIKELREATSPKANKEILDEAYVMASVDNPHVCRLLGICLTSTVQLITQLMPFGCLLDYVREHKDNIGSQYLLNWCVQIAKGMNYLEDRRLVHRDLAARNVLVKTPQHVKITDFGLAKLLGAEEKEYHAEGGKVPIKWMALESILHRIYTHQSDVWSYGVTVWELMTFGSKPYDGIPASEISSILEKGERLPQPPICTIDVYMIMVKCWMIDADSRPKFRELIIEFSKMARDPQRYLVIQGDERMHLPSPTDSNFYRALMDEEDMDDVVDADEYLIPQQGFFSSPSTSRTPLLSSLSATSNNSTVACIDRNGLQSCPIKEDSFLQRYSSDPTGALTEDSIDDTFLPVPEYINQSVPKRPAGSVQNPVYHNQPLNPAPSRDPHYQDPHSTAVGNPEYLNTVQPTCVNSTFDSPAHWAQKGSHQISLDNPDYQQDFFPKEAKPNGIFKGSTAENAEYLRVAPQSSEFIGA

Question: For CCCCN(CCCC)c1cc(OC)c(Nc2nccc(-c3cn(C)c4ccccc34)n2)cc1N.Cl, which Activity (HBE [1]) is on record?
Answer: Active

Question: What about the Activity (HBE [2]) of the same compound?
Answer: Active

Question: And the Activity [3]?
Answer: Non-Toxic

Question: What does the source list for COc1cc(N(C)CCN(C)C)c(NC(=O)CN=[N+]=[N-])cc1Nc1nccc(-c2cn(C)c3ccccc23)n1?
Answer: Activity (HBE [1]): Active; Activity (HBE [2]): Active; Activity [3]: Non-Toxic

Question: Which Activity (HBE [1]) does the source give for COc1cc(N2CCOCC2)c(N)cc1Nc1nccc(-c2cn(C)c3ccccc23)n1.Cl here?
Answer: Active

Question: And the Activity (HBE [2])?
Answer: Active

Question: What about the Activity [3] of the same compound?
Answer: Non-Toxic

Question: For COc1cc(N2CCCCC2)c(N)cc1Nc1nccc(-c2cn(C)c3ccccc23)n1.Cl, which Activity (HBE [1]) is on record?
Answer: Active

Question: What about the Activity (HBE [2]) of the same compound?
Answer: Active

Question: What about the Activity [3] of the same compound?
Answer: Non-Toxic

Question: With COc1ccc2c(c1)c(CC(=O)O)c(C)n2C(=O)c1ccc(Cl)cc1 [INDOMETHACIN] as the compound, how does the Activity (HBE [1]) read?
Answer: Active

Question: And the Activity (HBE [2])?
Answer: Active

Question: And the Activity [3]?
Answer: Non-Toxic

Question: What does the source list for COc1cc(N2CCCC2)c(N)cc1Nc1nccc(-c2cn(C)c3ccccc23)n1.Cl?
Answer: inhibition [4]: Active; inhibition at 5 µM [5]: 65%; Activity [3]: Non-Toxic; inhibition at 5 µM [6]: 62%

Question: What does the source list for COc1cc(N2CCCCCC2)c(N)cc1Nc1nccc(-c2cn(C)c3ccccc23)n1.Cl?
Answer: Activity (HBE [1]): Active; Activity (HBE [2]): Active; Activity [3]: Non-Toxic

Question: What does the source list for COc1cc(N(C)CCN(C)C)c(N)cc1Nc1nccc(-c2cn(C)c3ccccc23)n1.Cl?
Answer: Activity (Mus musculus [7]): Active; Activity (Mus musculus [8]): Active; inhibition (Mus musculus [9]): Active; Activity (Mus musculus [10]): Active; inhibition [4]: Active; inhibition (Mus musculus [11]): Active; Activity (Mus musculus [12]): Active; inhibition at 5 µM [5]: 72%; Activity [3]: Non-Toxic; Activity (Mus musculus [13]): Active; Activity (Mus musculus [14]): Active; Activity (Mus musculus [15]): Active; Activity (Mus musculus [16]): Active; Activity (Mus musculus [17]): Active; inhibition at 5 µM [6]: 62%; Activity (Mus musculus [18]): Active

Question: Which Activity (HBE [1]) does the source give for CCN(CC)c1cc(OC)c(Nc2nccc(-c3cn(C)c4ccccc34)n2)cc1N.Cl here?
Answer: Active

Question: And the Activity (HBE [2])?
Answer: Active

Question: What about the Activity [3] of the same compound?
Answer: Non-Toxic

Question: With COc1cc(N(C)CCN(C)C)c([N+](=O)[O-])cc1Nc1nccc(-c2cn(C)c3ccccc23)n1 as the compound, how does the Activity (HBE [1]) read?
Answer: Active

Question: What about the Activity (HBE [2]) of the same compound?
Answer: Active

Question: What about the viability at 10 µM [19] of the same compound?
Answer: < 70%

Question: With COc1cc(N(C)CCN(C)C)c(NC(=O)CCCN=[N+]=[N-])cc1Nc1nccc(-c2cn(C)c3ccccc23)n1 as the compound, how does the Activity (HBE [1]) read?
Answer: Active

Question: What about the inhibition at 5 µM [5] of the same compound?
Answer: 88%

Question: And the Activity [3]?
Answer: Non-Toxic

Question: What does the source list for O=C(Nc1cncnc1Oc1cccc(C(F)(F)F)c1)c1ccc(F)cc1?
Answer: IC50 (Peritoneal macrophage): 20.8 µM; IC50 [20]: 2.98 µM

Question: With COc1cc(N2CCN(C)CC2)c(N)cc1Nc1nccc(-c2cn(C)c3ccccc23)n1 as the compound, how does the inhibition at 5 µM [5] read?
Answer: 65%

Question: And the viability at 10 µM [19]?
Answer: < 70%

Question: And the inhibition at 5 µM [6]?
Answer: 62%

Question: With COc1cc(F)c(N)cc1Nc1nccc(-c2cn(C)c3ccccc23)n1 as the compound, how does the inhibition [4] read?
Answer: Active

Question: What about the inhibition at 5 µM [5] of the same compound?
Answer: 49%

Question: What about the Activity [3] of the same compound?
Answer: Non-Toxic

Question: What about the inhibition at 5 µM [6] of the same compound?
Answer: 63%
